Hits are enriched below; roughly 0.55% of the tested compounds scored in any of these assays.
V1aR counter = V1a receptor agonism, counter-screen for OXTR agonists | P37288 | CHO-V1R cells, Fluo-8 calcium fluorescence, agonist mode; 0% DMSO, 100% 3 nM vasopressin | activation, % at 3 µM | actives 0.25% (n = 320,000) | AID 2797;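 active = activation above the mean activation of all tested compounds plus 3 SD, per screening run, cut at about 20% in these data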;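 also: signal is peak over basal fluorescence ratio across a 100 second FLIPR read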
OXTR agonist = human OXTR agonism | CHO-OTR cells, Fluo-8 calcium fluorescence; normalized: DMSO 0%, oxytocin 100% | activation, % at 3 µM | actives 0.32% (n = 320,000) | AID 2435;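 active = activation above the mean of all tested compounds plus 3 SD, cutoff set per screening run, cut at about 20% in these data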;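 also: peak over basal fluorescence ratio from a 100 s FLIPR kinetic read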
zfTRPN1 agonist = activates the zebrafish TRPN1 channel. HEK293 zebrafish TRPN1-YFP, Fluo-8 calcium fluorescence; 100% = response to 87 µM carbachol. activation, % at 3 µM. actives 0.18% (n = 220,000);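 active = activation above its plate's cutoff, the mean activation of test wells on that plate plus 3 SD, cut at about 19% in these data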
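Assay system: Zebrafish TRPN1-YFP in HEK293 cells | Incubation: Dye loading 1 h at 37 °C, then 30 min room temperature | Measured by: Kinetic Fluo-8 fluorescence, ex 470-495, em 515-575 nm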
OXTR potentiate = potentiates the human oxytocin receptor response | activation, % at 3 µM | CHO-OTR cells, Fluo-8 calcium fluorescence, potentiator mode; 0% = oxytocin EC15, 100% = EC100 | actives 0.061% (n = 320,000) | P30559;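 active = activation above that plate's cutoff, the mean activation of tested compounds plus 3 SD, cut at about 6.6% in these data, passing the limit was not always enough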
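assay system = CHO-OTR cells, human receptor | schedule = compound 6 min at room temperature before oxytocin, 100 s read | detection = Fluo-8 intracellular calcium fluorescence, ex 470-495, em 515-575 nm | evaluation = normalized max/min fluorescence ratio, % activation | control set = EC15 oxytocin alone as 0%, 75 nM oxytocin (EC100) as 100%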
TRPML3 ag = agonists of human TRPML3 channel. actives 0.29% (n = 220,000). HEK293 TRPML3-YFP, Fluo-8 calcium fluorescence; 100% = the carbachol control signal. Q8TDD5. activation, % at 3 µM. AID 1448;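 active = activation above its plate's cutoff, the mean activation of the plate's test wells plus 3 SD, cut at about 12% in these data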
Target sequence (Q8TDD5 whole entry, looked up): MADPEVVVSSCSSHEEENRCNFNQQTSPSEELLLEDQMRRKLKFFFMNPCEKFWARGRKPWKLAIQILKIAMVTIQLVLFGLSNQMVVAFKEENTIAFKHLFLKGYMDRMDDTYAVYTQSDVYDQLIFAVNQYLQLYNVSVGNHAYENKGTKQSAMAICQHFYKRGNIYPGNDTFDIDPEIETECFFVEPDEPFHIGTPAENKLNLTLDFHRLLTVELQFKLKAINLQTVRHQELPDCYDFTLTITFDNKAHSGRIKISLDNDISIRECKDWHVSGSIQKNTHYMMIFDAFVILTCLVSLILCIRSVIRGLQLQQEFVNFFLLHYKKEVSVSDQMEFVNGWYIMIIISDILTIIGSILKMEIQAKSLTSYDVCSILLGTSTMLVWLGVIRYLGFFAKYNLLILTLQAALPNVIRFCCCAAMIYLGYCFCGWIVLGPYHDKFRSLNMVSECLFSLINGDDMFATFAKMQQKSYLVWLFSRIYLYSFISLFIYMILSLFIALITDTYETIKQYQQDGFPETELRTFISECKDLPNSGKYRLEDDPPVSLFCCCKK
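system = HEK293 cells stably carrying human TRPML3-YFP | doses = one concentration, 3 µM nominal, 0.3% DMSO | timing = dye loading 1 h 37 °C then 30 min ambient, 125 s read | detection = Fluo-8 calcium dye fluorescence, ex 470-495, em 515-575 nm | benchmarks = high control carbachol 87 µM, low control DMSO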
V1aR agonist cf = confirmation of human vasopressin V1a receptor agonists | shares compounds with V1aR counter | CHO-V1R cells, Fluo-8 calcium fluorescence, agonist | activation, % at 3 µM | actives 20% (n = 180);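 active = average activation exceeds primary screen hit cutoff, cut at about 21% in these data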;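 also: peak over basal fluorescence ratio during a 100 s FLIPR read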
OXTR counter = counter-screen for V1a receptor agonists: oxytocin receptor agonists | CHO-OTR cells, Fluo-8 calcium fluorescence, agonist | actives 10% (n = 180) | shares compounds with V1aR counter | activation, % at 3 µM | AID 434969;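 active = mean activation over three repeats above the cutoff from the earlier oxytocin receptor agonist screen, cut at about 20% in these data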;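 also: peak over minimum fluorescence ratio within a 100 second FLIPR read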
Of the large screens only hits and unclear results are named; the others gave an inactive call (follow-up assays come after a bar, where shown).

CCCCCCCCCCC[N+](C)(C)CC/C=C1/c2ccccc2Sc2ccc(Cl)cc21	V1aR counter 38 (no result: zfTRPN1 agonist, TRPML3 ag) | V1aR agonist cf inactive | OXTR counter inactive
Oc1ccc(Cl)cc1C=Nc1ccc2c3c(cccc13)CC2	V1aR counter 51 | V1aR agonist cf inactive | OXTR counter inactive
CCOC(=O)c1nn(-c2ccc(F)cc2)c(=O)cc1OCC(=O)Nc1ccc(F)c(F)c1	none (no result: zfTRPN1 agonist, TRPML3 ag)
NC(=O)CC(NC(=O)Cc1ccc(Cl)cc1)c1ccc(NCCN2CCOCC2)c([N+](=O)[O-])c1 (configuration not stated)	none (no result: zfTRPN1 agonist, TRPML3 ag)
Cc1ccc(-c2ccc(=O)n(Cc3ccc(F)cc3)n2)cc1	V1aR counter 22 (no result: zfTRPN1 agonist, TRPML3 ag) | V1aR agonist cf inactive | OXTR counter inactive
COC(=O)C1=C(C)N(Cc2ccccc2)C(=NCCc2c[nH]c3ccccc23)N[C@H]1c1cccc(C(F)(F)F)c1	V1aR counter 20 (no result: zfTRPN1 agonist, TRPML3 ag) | V1aR agonist cf inactive | OXTR counter inactive
CCNC(=O)CN(c1ccccc1OC)S(=O)(=O)c1cccs1	none
COc1ccc(NC(=O)CSc2nc3nc(C)cc(C)c3c(=O)[nH]2)cc1	V1aR counter 23 (no result: zfTRPN1 agonist, TRPML3 ag) | V1aR agonist cf inactive | OXTR counter inactive
COc1ccccc1NS(=O)(=O)c1cccc(NC(=O)c2cncc(Br)c2)c1	none (no result: zfTRPN1 agonist, TRPML3 ag)
COc1ccc(/C=C2\SC(=S)N(CCC(=O)N3CCCCC3)C2=O)cc1	none (no result: zfTRPN1 agonist, TRPML3 ag)
O=S(=O)(Nc1ccccc1)c1cccc2nsnc12	none (no result: zfTRPN1 agonist, TRPML3 ag)
CN(Cc1ccco1)S(=O)(=O)c1cc(F)ccc1CN1C(=O)c2cccnc2C1=O	none (no result: zfTRPN1 agonist, TRPML3 ag)
CCC1CCCCN1CCCNC(=O)c1ccc(N2CCOCC2)c(NS(=O)(=O)c2ccc(OC)cc2)c1 (configuration not stated)	V1aR counter 21 | V1aR agonist cf inactive | OXTR counter inactive
O=C(CCCC(=O)NCC1CCCO1)NCC1CCCO1 (configuration not stated)	V1aR counter 20 | V1aR agonist cf inactive | OXTR counter inactive
CCCc1ccc(S(=O)(=O)N(C)S(=O)(=O)c2ccc(F)cc2)cc1	none (no result: zfTRPN1 agonist, TRPML3 ag)
C[C@H](CO)N1C[C@H](C)[C@@H](CN(C)Cc2ccc(-c3ccccc3)cc2)Oc2c(NS(=O)(=O)c3cn(C)cn3)cccc2C1=O	V1aR counter 77 (no result: zfTRPN1 agonist, TRPML3 ag) | V1aR agonist cf inactive | OXTR counter inactive
COCCN=C1N[C@@H](c2cccc(C(F)(F)F)c2)C(C(=O)OC)=C(C)N1Cc1ccccc1	none (no result: zfTRPN1 agonist, TRPML3 ag)
CC(NC(=O)C1CCN(C(=O)[C@@H]2Cc3ccccc3CN2)CC1)c1ccccc1 (some centres not stated)	none (no result: zfTRPN1 agonist, TRPML3 ag)
O=C(c1ccccc1NS(=O)(=O)c1ccc(F)cc1)N1CCc2ccccc21	V1aR counter 24 | V1aR agonist cf inactive | OXTR counter inactive
CC[N+]1=C(C)C(C)(C)c2cc(C)ccc21	V1aR counter 23 | V1aR agonist cf inactive | OXTR counter inactive
Cc1ccnc2nc(C(=O)OCC(=O)N(Cc3ccccc3)C(C)C)nn12	none (no result: zfTRPN1 agonist, TRPML3 ag)
CCn1c(SCC(=O)Nc2ccc(C)cc2)nc(O)cc1=O	none
O=C(NC(=S)NCCc1ccccn1)c1ccco1	V1aR counter 117 | V1aR agonist cf inactive | OXTR counter inactive
CC(C)c1ccc(NC(=O)C2CCC(CNC(=O)[C@@H]3Cc4ccccc4CN3)CC2)cc1 (some centres not stated)	V1aR counter 24 (no result: zfTRPN1 agonist, TRPML3 ag) | V1aR agonist cf inactive | OXTR counter inactive
COc1cc(/C=C/C(=O)O)cc(S(=O)(=O)Nc2cccc(SC)c2)c1OC	none
CCC1Sc2ccc(S(=O)(=O)Nc3ccc(OC)c(OC)c3)cc2NC1=O (configuration not stated)	none (no result: zfTRPN1 agonist, TRPML3 ag)
COc1cc(/C=C2\SC(=O)N(CC(=O)Nc3ccccc3F)C2=O)cc(Cl)c1O	V1aR counter 22 (no result: zfTRPN1 agonist, TRPML3 ag) | V1aR agonist cf 67 | OXTR counter 60
COCCN1C(=O)/C(=C/c2ccc(N3CCCC3)cc2)SC1=S	V1aR counter 28 | V1aR agonist cf 99 | OXTR counter 76
Cc1onc(-c2ccccc2)c1C(=O)NNC(=O)c1ccccc1	none (no result: zfTRPN1 agonist, TRPML3 ag)
Cc1ccc(C(C)NC(=S)NCc2ccc(F)cc2)c(C)c1 (configuration not stated)	V1aR counter 23 (no result: zfTRPN1 agonist, TRPML3 ag) | V1aR agonist cf inactive | OXTR counter inactive
Cc1ccc(CCNS(=O)(=O)c2cc3c(cc2Cl)NC(=O)CO3)cc1	none (no result: zfTRPN1 agonist, TRPML3 ag)
CCOC(=O)N1CCN(C(=O)c2ccc3c(c2)NC(=O)/C(=C\c2cccc(C)c2)S3)CC1	none (no result: zfTRPN1 agonist, TRPML3 ag)
CCOc1ccc(NC(=S)N(CCOC)C2CCN(C(C)C)CC2)cc1	none (no result: zfTRPN1 agonist, TRPML3 ag)
O=C(NC(=S)NCCc1ccccn1)c1ccccc1	none
CC(C)Cn1c(-c2ccc(Br)cc2)c[nH]c1=S	V1aR counter 35 | V1aR agonist cf inactive | OXTR counter inactive
COC(=O)c1cc(CNC(=O)c2ccc(S(=O)(=O)N(C)c3ccccc3)cc2)ccc1OC	V1aR counter 24 (no result: zfTRPN1 agonist, TRPML3 ag) | V1aR agonist cf inactive | OXTR counter inactive
CCOc1ccc(NC(=O)CCC(=O)Oc2ccc(C)cc2)cc1	none (no result: zfTRPN1 agonist, TRPML3 ag)
COc1c(O)cccc1[C@@H](O)C1CCN(CCc2ccc(F)cc2)CC1	none (no result: zfTRPN1 agonist, TRPML3 ag)
CN(CC(=O)Nc1ccc(Cl)c(Cl)c1)C(=O)CNC(=O)Cc1ccccc1	none (no result: zfTRPN1 agonist, TRPML3 ag)
CCCCCc1ccc(OCCCC[n+]2ccc(C)cc2)c(CCCCC)c1	V1aR counter 22 | V1aR agonist cf inactive | OXTR counter inactive
COCc1ccc(CN2CCC(C(=O)Nc3cccc(-c4cscn4)c3)CC2)o1	none (no result: zfTRPN1 agonist, TRPML3 ag)
O=C(CSc1ncc(-c2ccc(F)cc2)n1Cc1ccco1)Nc1nccs1	V1aR counter 29 | V1aR agonist cf inactive | OXTR counter inactive
N#CCCN(C(=O)COC(=O)CNC(=O)c1cccs1)c1ccc(F)cc1	none (no result: zfTRPN1 agonist, TRPML3 ag)
CCC1CCCCN1C(=O)COC(=O)CN(C)S(=O)(=O)c1ccc(NC(C)=O)cc1 (configuration not stated)	none (no result: zfTRPN1 agonist, TRPML3 ag)
O=C(O)c1cccc(S(=O)(=O)Nc2ccc(N3CCCCC3)cc2)c1	none (no result: zfTRPN1 agonist, TRPML3 ag)
CC(=O)N1CCN(C(=O)COc2ccc3oc4c(c3c2)CCCC4)CC1	none (no result: zfTRPN1 agonist, TRPML3 ag)
c1cc2c3c(cccc3c1)NC1(CCC3(CC1)Nc1cccc4cccc(c14)N3)N2	V1aR counter 32 | V1aR agonist cf inactive | OXTR counter inactive

Compound activity: PubChem, The Scripps Research Institute Molecular Screening Center
